Source: ChEMBL document CHEMBL1773048, “Synthesis of glycopeptide dendrimers, dimerization and affinity for Concanavalin A” (Bioorg Med Chem, 2011)
Where a SMILES comes first, the peptide text is derived from it. Bridges are numbered along the chain shown (N, C = ends). Roman numbers before positions name the chains, in order. [ ]: non-standard residue; d: D form. The star is where a group is joined. αMan = OC[C@H]1O[C@H](*)[C@@H](O)[C@@H](O)[C@@H]1O; Mpa = O=C(O)CCS

Key:
[1] = Ratio of methyl alpha-D-mannoside IC50 to compound IC50 for binding affinity to Concanavalin A
Method in brief: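 Relative potency is IC50 of methyl α-D-mannoside divided by inhibitor IC50. The reference is measured under the same conditions on the same plate by enhanced-sensitivity ELLA, and reference IC50 values are corrected to a common experimental value.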

[2] = Ratio of methyl alpha-D-mannoside IC50 to compound IC50 for binding affinity to Concanavalin A per carbohydrate moiety
Method in brief: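 Valency-normalised relative potency is IC50 of methyl α-D-mannoside divided by (inhibitor IC50 × n), where n is the number of mannose units. The reference IC50 is measured on the same plate by enhanced-sensitivity ELLA.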

[3] = Displacement of yeast mannan from Concanavalin A by Enzyme-linked lectin assay
Method in brief: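 Enhanced-sensitivity ELLA. Yeast mannan (10 µg/mL in PBS with CaCl2 and MnCl2) is coated overnight on plates and blocked 1 h at 37 °C with PBS containing 10 mg/mL BSA. Two-fold serial dilutions of inhibitor are preincubated 1 h at 37 °C with biotinylated Con A (5 µg/mL), transferred to the plates and incubated 1 h at 37 °C. Preformed Neutravidin–biotin-HRP is added for 1 h, then ABTS/H2O2 at pH 4.0. A415 is read after 5 min. IC50 is taken at 50% inhibition, at least triplicate.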

SMILES	Ratio IC50 [1]	Ratio IC50 [2]	IC50 [3] [µM]
O=[N+]([O-])c1ccc(O[C@H]2O[C@H](CO)[C@@H](O)[C@H](O)[C@@H]2O)cc1	2.1	2.1	644
NC(=O)[C@H](CCCCNC(=O)[C@H](CCC(=O)O)NC(=O)[C@H](CCCCNC(=O)[C@H](Cc1ccc(O)cc1)NC(=O)CCS[C@@H]1O[C@@H](CO)[C@H](O)[C@@H](O)[C@H]1O)NC(=O)[C@H](Cc1ccc(O)cc1)NC(=O)CCS[C@H]1O[C@H](CO)[C@@H](O)[C@H](O)[C@@H]1O)NC(=O)[C@H](CCC(=O)O)NC(=O)[C@H](CCCCNC(=O)[C@H](Cc1ccc(O)cc1)NC(=O)CCS[C@H]1O[C@H](CO)[C@@H](O)[C@H](O)[C@@H]1O)NC(=O)[C@H](Cc1ccc(O)cc1)NC(=O)CCS[C@H]1O[C@H](CO)[C@@H](O)[C@H](O)[C@@H]1O	22	5.5	60
OC[C@H]1OC(O)[C@@H](O)[C@@H](O)[C@@H]1O (stereo partly drawn) [D-MANNOSE]	0.13	0.13	10500
NC(=O)[C@H](CSSC[C@H](NC(=O)[C@H](Cc1ccc(O)cc1)NC(=O)CCS[C@H]1O[C@H](CO)[C@@H](O)[C@H](O)[C@@H]1O)C(N)=O)NC(=O)[C@H](Cc1ccc(O)cc1)NC(=O)CCS[C@H]1O[C@H](CO)[C@@H](O)[C@H](O)[C@@H]1O (I: [Mpa](αMan)-Tyr-Cys-NH2 / II: [Mpa](αMan)-Tyr-Cys-NH2; disulfide I:3-II:3)	12.7	6.4	104
NC(=O)[C@H](CSSC[C@H](NC(=O)[C@H](CCCCNC(=O)[C@H](CCCCNC(=O)[C@H](Cc1ccc(O)cc1)NC(=O)CCS[C@H]1O[C@H](CO)[C@@H](O)[C@H](O)[C@@H]1O)NC(=O)[C@H](Cc1ccc(O)cc1)NC(=O)CCS[C@@H]1O[C@@H](CO)[C@H](O)[C@@H](O)[C@H]1O)NC(=O)[C@H](CCCCNC(=O)[C@H](Cc1ccc(O)cc1)NC(=O)CCS[C@H]1O[C@H](CO)[C@@H](O)[C@H](O)[C@@H]1O)NC(=O)[C@H](Cc1ccc(O)cc1)NC(=O)CCS[C@@H]1O[C@@H](CO)[C@H](O)[C@@H](O)[C@H]1O)C(N)=O)NC(=O)[C@H](CCCCNC(=O)[C@H](CCCCNC(=O)[C@H](Cc1ccc(O)cc1)NC(=O)CCS[C@H]1O[C@H](CO)[C@@H](O)[C@H](O)[C@@H]1O)NC(=O)[C@H](Cc1ccc(O)cc1)NC(=O)CCS[C@@H]1O[C@@H](CO)[C@H](O)[C@@H](O)[C@H]1O)NC(=O)[C@H](CCCCNC(=O)[C@H](Cc1ccc(O)cc1)NC(=O)CCS[C@H]1O[C@H](CO)[C@@H](O)[C@H](O)[C@@H]1O)NC(=O)[C@H](Cc1ccc(O)cc1)NC(=O)CCS[C@@H]1O[C@@H](CO)[C@H](O)[C@@H](O)[C@H]1O	660	83	2
CO[C@H]1O[C@H](CO)[C@@H](O)[C@H](O)[C@@H]1O	1	1	1320
NC(=O)[C@H](CCCCNC(=O)[C@H](Cc1ccc(O)cc1)NC(=O)CCS[C@H]1O[C@H](CO)[C@@H](O)[C@H](O)[C@@H]1O)NC(=O)[C@H](Cc1ccc(O)cc1)NC(=O)CCS[C@@H]1O[C@@H](CO)[C@H](O)[C@@H](O)[C@H]1O	8.8	4.4	150
NC(=O)[C@H](CCCCNC(=O)[C@H](CCCCNC(=O)[C@H](Cc1ccc(O)cc1)NC(=O)CCS[C@H]1O[C@H](CO)[C@@H](O)[C@H](O)[C@@H]1O)NC(=O)[C@H](Cc1ccc(O)cc1)NC(=O)CCS[C@@H]1O[C@@H](CO)[C@H](O)[C@@H](O)[C@H]1O)NC(=O)[C@H](CCCCNC(=O)[C@H](Cc1ccc(O)cc1)NC(=O)CCS[C@H]1O[C@H](CO)[C@@H](O)[C@H](O)[C@@H]1O)NC(=O)[C@H](Cc1ccc(O)cc1)NC(=O)CCS[C@@H]1O[C@@H](CO)[C@H](O)[C@@H](O)[C@H]1O	25.4	6.4	52
N=C(N)NCCC[C@H](NC(=O)[C@H](CCCCNC(=O)[C@H](Cc1ccc(O)cc1)NC(=O)CCS[C@@H]1O[C@@H](CO)[C@H](O)[C@@H](O)[C@H]1O)NC(=O)[C@H](Cc1ccc(O)cc1)NC(=O)CCS[C@H]1O[C@H](CO)[C@@H](O)[C@H](O)[C@@H]1O)C(=O)NCCCC[C@H](NC(=O)[C@H](CCCNC(=N)N)NC(=O)[C@H](CCCCNC(=O)[C@H](Cc1ccc(O)cc1)NC(=O)CCS[C@H]1O[C@H](CO)[C@@H](O)[C@H](O)[C@@H]1O)NC(=O)[C@H](Cc1ccc(O)cc1)NC(=O)CCS[C@H]1O[C@H](CO)[C@@H](O)[C@H](O)[C@@H]1O)C(N)=O	14.3	3.6	92

The remaining molecules from weak to strong by IC50 [3], led by results:

Ratio IC50 [1]	Ratio IC50 [2]	IC50 [3] [µM]	SMILES
14.2	3.6	93	NC(=O)[C@H](CCC(=O)O)NC(=O)[C@H](CCCCNC(=O)[C@H](CCCCNC(=O)[C@H](Cc1ccc(O)cc1)NC(=O)CCS[C@H]1O[C@H](CO)[C@@H](O)[C@H](O)[C@@H]1O)NC(=O)[C@H](Cc1ccc(O)cc1)NC(=O)CCS[C@@H]1O[C@@H](CO)[C@H](O)[C@@H](O)[C@H]1O)NC(=O)[C@H](CCCCNC(=O)[C@H](Cc1ccc(O)cc1)NC(=O)CCS[C@H]1O[C@H](CO)[C@@H](O)[C@H](O)[C@@H]1O)NC(=O)[C@H](Cc1ccc(O)cc1)NC(=O)CCS[C@@H]1O[C@@H](CO)[C@H](O)[C@@H](O)[C@H]1O
20.6	5.2	64	NC(=O)[C@H](CCCCNC(=O)[C@H](CO)NC(=O)[C@H](CCCCNC(=O)[C@H](Cc1ccc(O)cc1)NC(=O)CCS[C@@H]1O[C@@H](CO)[C@H](O)[C@@H](O)[C@H]1O)NC(=O)[C@H](Cc1ccc(O)cc1)NC(=O)CCS[C@H]1O[C@H](CO)[C@@H](O)[C@H](O)[C@@H]1O)NC(=O)[C@H](CO)NC(=O)[C@H](CCCCNC(=O)[C@H](Cc1ccc(O)cc1)NC(=O)CCS[C@H]1O[C@H](CO)[C@@H](O)[C@H](O)[C@@H]1O)NC(=O)[C@H](Cc1ccc(O)cc1)NC(=O)CCS[C@H]1O[C@H](CO)[C@@H](O)[C@H](O)[C@@H]1O
21.3	5.3	62	N=C(N)NCCC[C@H](NC(=O)[C@H](CCCCNC(=O)[C@H](CCCCNC(=O)[C@H](Cc1ccc(O)cc1)NC(=O)CCS[C@H]1O[C@H](CO)[C@@H](O)[C@H](O)[C@@H]1O)NC(=O)[C@H](Cc1ccc(O)cc1)NC(=O)CCS[C@@H]1O[C@@H](CO)[C@H](O)[C@@H](O)[C@H]1O)NC(=O)[C@H](CCCCNC(=O)[C@H](Cc1ccc(O)cc1)NC(=O)CCS[C@H]1O[C@H](CO)[C@@H](O)[C@H](O)[C@@H]1O)NC(=O)[C@H](Cc1ccc(O)cc1)NC(=O)CCS[C@@H]1O[C@@H](CO)[C@H](O)[C@@H](O)[C@H]1O)C(N)=O
24	6	55	NC(=O)[C@H](CO)NC(=O)[C@H](CCCCNC(=O)[C@H](CCCCNC(=O)[C@H](Cc1ccc(O)cc1)NC(=O)CCS[C@H]1O[C@H](CO)[C@@H](O)[C@H](O)[C@@H]1O)NC(=O)[C@H](Cc1ccc(O)cc1)NC(=O)CCS[C@@H]1O[C@@H](CO)[C@H](O)[C@@H](O)[C@H]1O)NC(=O)[C@H](CCCCNC(=O)[C@H](Cc1ccc(O)cc1)NC(=O)CCS[C@H]1O[C@H](CO)[C@@H](O)[C@H](O)[C@@H]1O)NC(=O)[C@H](Cc1ccc(O)cc1)NC(=O)CCS[C@@H]1O[C@@H](CO)[C@H](O)[C@@H](O)[C@H]1O
25.4	6.4	52	NC(=O)[C@H](CSSC[C@H](NC(=O)[C@H](CCCCNC(=O)[C@H](Cc1ccc(O)cc1)NC(=O)CCS[C@H]1O[C@H](CO)[C@@H](O)[C@H](O)[C@@H]1O)NC(=O)[C@H](Cc1ccc(O)cc1)NC(=O)CCS[C@@H]1O[C@@H](CO)[C@H](O)[C@@H](O)[C@H]1O)C(N)=O)NC(=O)[C@H](CCCCNC(=O)[C@H](Cc1ccc(O)cc1)NC(=O)CCS[C@H]1O[C@H](CO)[C@@H](O)[C@H](O)[C@@H]1O)NC(=O)[C@H](Cc1ccc(O)cc1)NC(=O)CCS[C@@H]1O[C@@H](CO)[C@H](O)[C@@H](O)[C@H]1O
455	57	2.9	NC(=O)[C@H](CCCCNC(=O)[C@H](CCCCNC(=O)[C@H](CCCCNC(=O)[C@H](Cc1ccc(O)cc1)NC(=O)CCS[C@H]1O[C@H](CO)[C@@H](O)[C@H](O)[C@@H]1O)NC(=O)[C@H](Cc1ccc(O)cc1)NC(=O)CCS[C@@H]1O[C@@H](CO)[C@H](O)[C@@H](O)[C@H]1O)NC(=O)[C@H](CCCCNC(=O)[C@H](Cc1ccc(O)cc1)NC(=O)CCS[C@@H]1O[C@@H](CO)[C@H](O)[C@@H](O)[C@H]1O)NC(=O)[C@H](Cc1ccc(O)cc1)NC(=O)CCS[C@@H]1O[C@@H](CO)[C@H](O)[C@@H](O)[C@H]1O)NC(=O)[C@H](CCCCNC(=O)[C@H](CCCCNC(=O)[C@H](Cc1ccc(O)cc1)NC(=O)CCS[C@@H]1O[C@@H](CO)[C@H](O)[C@@H](O)[C@H]1O)NC(=O)[C@H](Cc1ccc(O)cc1)NC(=O)CCS[C@H]1O[C@H](CO)[C@@H](O)[C@H](O)[C@@H]1O)NC(=O)[C@H](CCCCNC(=O)[C@H](Cc1ccc(O)cc1)NC(=O)CCS[C@H]1O[C@H](CO)[C@@H](O)[C@H](O)[C@@H]1O)NC(=O)[C@H](Cc1ccc(O)cc1)NC(=O)CCS[C@H]1O[C@H](CO)[C@@H](O)[C@H](O)[C@@H]1O
